Experimental data as given in article PMC6774347 (European Journal of Organic Chemistry, 2019).

What was measured:
CEM leukemia cell line = assay: Differential nuclear staining; format: cell-based, human; settings: 48 h; for CEM cell death (in words): at the prepared / highest soluble concentrations; for Concentration inducing significant death in CEM cells: tested 100 µM to 0.5 µM
Outline: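 Live-cell imaging differential nuclear staining with Hoechst 33342 (all nuclei) and propidium iodide (dead cells). DMSO stocks at highest soluble concentration were serially diluted and added to cells in complete medium (final 1 % v/v DMSO), 100 µM down to 0.5 µM. Read at 48 h in quadruplicate. Controls were untreated, 1 % DMSO and 1.62 mM H2O2. CC50 (50 % membrane-integrity loss versus untreated) was linearly interpolated between the two concentrations nearest 50 %.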

[1] = Compound solubility in DMSO stock and in the biological assays; format: physicochemical; settings: for Solubility (in words): stock solutions at highest soluble concentration in DMSO; for Compound crystallization in treated cells: CEM cells in complete media, 1 % v/v DMSO
TK– VZV = assay: Antiviral assay, plaque formation in HEL cells; format: cell-based, varicella-zoster virus (VZV); settings: Human alphaherpesvirus 3, HEL
CEM cells = assay: Annexin V-FITC / propidium iodide apoptosis assay; format: cell-based, human; settings: 24 h, annexin-FITC and PI staining
[2] = system: MDA-MB-231 (MB-231) triple-negative breast cancer cell line; assay: Differential nuclear staining; format: cell-based; settings: Homo sapiens, MDA-MB-231, 72 h
Outline: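 MDA-MB-231 cells were stained with Hoechst 33342 and propidium iodide and imaged live. Serial dilutions from 100 µM (to 0.5 µM) in DMSO were added directly to cell-containing wells (final 1 % v/v DMSO). Read at 72 h in quadruplicate. Controls were untreated, 1 % DMSO and 1.62 mM H2O2. CC50 was linearly interpolated between the two concentrations flanking 50 % death relative to untreated cells.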

TK+ VZV = assay: Antiviral assay, plaque formation in HEL cells; format: cell-based, varicella-zoster virus (VZV); settings: Human alphaherpesvirus 3, HEL

## COc1cc(-c2cn(-c3cc(=O)oc4ccc(C)cc34)nn2)cc(OC)c1OC [Compound 14, 6‐Methyl‐4‐(4‐(3,4,5‐trimethoxyphenyl)‐1H‐1,2,3‐triazol‐1‐yl)‐2H‐chromen‐2‐one]
CEM leukemia cell line
  CEM cell death (in words): did not induce significant CEM cell death

## COc1cccc(-c2cn(-c3cc(=O)oc4ccc(Br)cc34)nn2)c1 [Compound 24, 6‐Bromo‐4‐(4‐(3‐methoxyphenyl)‐1H‐1,2,3‐triazol‐1‐yl)‐2H‐chromen‐2‐one]
CEM leukemia cell line
  Concentration inducing significant death in CEM cells: approximately 10 µM

## COc1cc(-c2cn(-c3cc(=O)oc4ccc(Cl)cc34)nn2)cc(OC)c1OC [Compound 15, 6‐Chloro‐4‐(4‐(3,4,5‐trimethoxyphenyl)‐1H‐1,2,3‐triazol‐1‐yl)‐2H‐chromen‐2‐one]
CEM leukemia cell line
  CEM cell death (in words): demonstrated cytotoxicity at its highest soluble concentration
[1]
  Solubility (in words): one of the least soluble compounds in the series

## COc1cc(-c2cn(-c3cc(=O)oc4ccccc34)nn2)cc(OC)c1OC [Compound 13, 4‐(4‐(3,4,5‐Trimethoxyphenyl)‐1H‐1,2,3‐triazol‐1‐yl)‐2H‐chromen‐2‐one]
CEM leukemia cell line
  CEM cell death (in words): did not induce quantifiable CEM cell death
[1]
  Compound crystallization in treated cells: significant compound crystallization

## COc1cc(-c2cn(-c3ccccc3)nn2)cc(OC)c1OC [Compound 20, 1‐Phenyl‐4‐(3,4,5‐trimethoxyphenyl)‐1H‐1,2,3‐triazole]
TK– VZV
  EC50: 39.1 µM
CEM cells
  Mode of cell death (apoptosis vs necrosis): preferentially induces cell death via apoptosis
[2]
  CC50: 55.4 µM
[1]
  Solubility (in words): the most readily soluble of the compounds
TK+ VZV
  EC50: 39.9 µM

## COc1ccc(-c2cn(-c3cc(=O)oc4ccc(Br)cc34)nn2)cc1 [Compound 23, 6‐Bromo‐4‐(4‐(4‐methoxyphenyl)‐1H‐1,2,3‐triazol‐1‐yl)‐2H‐chromen‐2‐one]
CEM leukemia cell line
  Concentration inducing significant death in CEM cells: approximately 10 µM

## COc1ccc2c(-n3cc(-c4cc(OC)c(OC)c(OC)c4)nn3)cc(=O)oc2c1 [Compound 19, 7‐Methoxy‐4‐(4‐(3,4,5‐trimethoxyphenyl)‐1H‐1,2,3‐triazol‐1‐yl)‐2H‐chromen‐2‐one]
CEM leukemia cell line
  CEM cell death (in words): did not induce quantifiable CEM cell death
[1]
  Compound crystallization in treated cells: significant compound crystallization

## COc1cc(OC)cc(-c2cn(-c3cc(=O)oc4ccc(Br)cc34)nn2)c1 [Compound 22, 6‐Bromo‐4‐(4‐(3,5‐dimethoxyphenyl)‐1H‐1,2,3‐triazol‐1‐yl)‐2H‐chromen‐2‐one]
CEM leukemia cell line
  Concentration inducing significant death in CEM cells: approximately 10 µM
TK+ VZV
  EC50: 58.5 µM

## COc1cc(-c2cn(-c3cc(=O)oc4cc(C)ccc34)nn2)cc(OC)c1OC [Compound 18, 7‐Methyl‐4‐(4‐(3,4,5‐trimethoxyphenyl)‐1H‐1,2,3‐triazol‐1‐yl)‐2H‐chromen‐2‐one]
CEM leukemia cell line
  CEM cell death (in words): did not induce quantifiable CEM cell death
[1]
  Compound crystallization in treated cells: significant compound crystallization

## COc1cc(-c2cn(-c3cc(=O)oc4ccc(Br)cc34)nn2)cc(OC)c1OC [Compound 16, 6‐Bromo‐4‐(4‐(3,4,5‐trimethoxyphenyl)‐1H‐1,2,3‐triazol‐1‐yl)‐2H‐chromen‐2‐one]
CEM leukemia cell line
  CEM cell death (in words): did not induce significant CEM cell death
[1]
  Solubility (in words): relatively soluble

## COc1cc(-c2cn(-c3cc(=O)oc4c(Cl)cc(Cl)cc34)nn2)cc(OC)c1OC [Compound 17, 6,8‐Dichloro‐4‐(4‐(3,4,5‐trimethoxyphenyl)‐1H‐1,2,3‐triazol‐1‐yl)‐2H‐chromen‐2‐one]
CEM leukemia cell line
  CEM cell death (in words): did not induce significant CEM cell death
TK+ VZV
  EC50: 66.9 µM
